From ChEMBL document CHEMBL2046381, “Defining the mechanism of action and enzymatic selectivity of psammaplin A against its epigenetic targets” (J Med Chem, 2012) come the findings set out here.

One data set concerns the target T1, Histone deacetylase 8 (Homo sapiens, UniProt Q9BY41).
T1 sequence (Q9BY41 whole entry): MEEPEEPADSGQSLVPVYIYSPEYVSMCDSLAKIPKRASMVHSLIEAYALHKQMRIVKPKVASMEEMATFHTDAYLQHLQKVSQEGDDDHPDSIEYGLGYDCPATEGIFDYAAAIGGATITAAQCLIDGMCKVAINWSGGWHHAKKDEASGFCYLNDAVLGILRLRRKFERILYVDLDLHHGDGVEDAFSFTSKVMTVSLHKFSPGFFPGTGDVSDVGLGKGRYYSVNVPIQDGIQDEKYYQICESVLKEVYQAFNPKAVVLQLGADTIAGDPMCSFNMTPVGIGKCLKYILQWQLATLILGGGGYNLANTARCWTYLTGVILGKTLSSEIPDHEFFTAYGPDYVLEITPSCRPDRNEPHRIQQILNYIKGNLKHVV
In words: Inhibition of human recombinant HDAC8 using Boc-lys(Ac)-AMC as substrate preincubated for 20 mins with substrate measured after 60 mins by fluorescence analysis.

In data set [1] the test system is MCF7. In words: Selectivity index, ratio of GI50 for human WI38 cells to GI50 for human MCF7 cells. In kind it is functional.
Data set [2] is described as follows: Growth inhibition of human WI38 cells after 96 hrs by sulphorhodamine B assay. The class given is cell-based. The settings on record: WI-38 cells. The method in brief: (§1)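 SRB growth assay; MCF7 and WI38 seeded 4000 cells/well, A549 2000 cells/well, attached overnight, then exposed to freshly made drug solutions (0.1 to 50 μM) for 96 h. Fixed with cold 10% TCA, stained with 0.4% SRB; absorbance at 540 nm as percent of untreated control, IC50 from mean absorbance.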

Data set [3] relates to MCF7. In words: Selectivity index, ratio of GI50 for human A549 cells to GI50 for human MCF7 cells. In kind it is functional.
The next data set relates to A549. Put plainly: Growth inhibition of human A549 cells after 96 hrs by sulphorhodamine B assay. In kind it is functional. As to conditions: A549, 96 h. The method in brief:
as §1

Data set [4] concerns the target T2, Histone deacetylase-like amidohydrolase (Alcaligenes sp. (strain DSM 11172) (Bordetella sp. (strain FB188))) (UniProt Q70I53).
T2 sequence (whole entry): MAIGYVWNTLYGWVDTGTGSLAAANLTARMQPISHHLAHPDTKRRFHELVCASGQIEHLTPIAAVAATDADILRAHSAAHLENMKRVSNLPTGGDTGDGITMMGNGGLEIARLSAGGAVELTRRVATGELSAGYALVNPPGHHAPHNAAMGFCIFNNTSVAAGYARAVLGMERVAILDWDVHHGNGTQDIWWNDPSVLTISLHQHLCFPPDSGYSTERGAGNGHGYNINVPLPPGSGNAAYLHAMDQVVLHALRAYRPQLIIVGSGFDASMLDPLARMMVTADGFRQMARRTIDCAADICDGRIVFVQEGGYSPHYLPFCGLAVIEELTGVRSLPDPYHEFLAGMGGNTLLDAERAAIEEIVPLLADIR
Put plainly: Inhibition of Bordetella sp. (strain FB188) N-terminus His-tagged HDAH expressed in Escherichia coli BL21 (DE3) up to 100 uM. As to conditions: Alcaligenaceae bacterium FB188. The method in brief:
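Recombinant N-terminal His6-tagged HDAH from Bordetella strain FB188, expressed in E. coli BL21, purified on zinc-loaded His-Trap column, eluted with 500 mM imidazole, dialyzed into assay buffer (>98% pure by SDS-PAGE). Tested directly against compounds; thiols generated in situ from disulfides with TCEP.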

SMILES strings stand for the structures. The source made the active and inactive calls. No rule for the calls is given here.

Usually IC50 stands for the point on the concentration scale where inhibition reaches its midpoint. As a reminder, the GI50 is the concentration at which growth is held to half of that of the control.

With `N/N=C(\Cc1ccc(O)c(Br)c1)C(=O)NCCS`, on Histone deacetylase 8, the IC50 was 13 µM. Moreover, the RatioGI50 with MCF7 [1] and in the data set with MCF7 [3] was 10 each time. In data set [2], this compound gave a GI50 at 96 h of 37.2 µM. Moreover, it took 33.4 µM to inhibit growth in the data set on A549 by half (GI50). In addition, the inhibition result in data set [4] is “inactive”.
